Test results: ChEMBL document CHEMBL5634116, “Strategies for developing retinoic acid receptor alpha-selective antagonists as novel agents for male contraception” (Eur J Med Chem, 2023)

Legend:
[1] = target: T1, Retinoic acid receptor beta (Homo sapiens, UniProt P10826); test: Antagonist activity at recombinant human RAR-beta expressed in mammalian cells in presence of ATRA by luciferase reporter gene based transactivation assay; format: cell-based
T1 sequence (P10826 whole entry): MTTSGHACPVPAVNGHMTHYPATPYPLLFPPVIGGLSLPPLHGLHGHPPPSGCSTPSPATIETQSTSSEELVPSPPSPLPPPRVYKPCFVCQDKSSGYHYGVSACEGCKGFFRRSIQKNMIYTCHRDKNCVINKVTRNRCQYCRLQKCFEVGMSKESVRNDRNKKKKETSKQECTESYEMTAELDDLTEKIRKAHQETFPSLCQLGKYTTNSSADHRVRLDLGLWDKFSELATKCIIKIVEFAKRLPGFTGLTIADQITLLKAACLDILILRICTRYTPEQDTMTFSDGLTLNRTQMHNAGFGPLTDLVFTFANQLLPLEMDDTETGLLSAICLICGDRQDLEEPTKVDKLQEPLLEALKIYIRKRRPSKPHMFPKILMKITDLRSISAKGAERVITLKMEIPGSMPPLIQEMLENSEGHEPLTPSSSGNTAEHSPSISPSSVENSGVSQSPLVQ

[2] = target: T2, Retinoic acid receptor gamma (Homo sapiens, UniProt P13631); test: Antagonist activity at recombinant human RAR-gamma expressed in mammalian cells in presence of ATRA by luciferase reporter gene based transactivation assay; format: cell-based
T2 sequence (P13631 whole entry): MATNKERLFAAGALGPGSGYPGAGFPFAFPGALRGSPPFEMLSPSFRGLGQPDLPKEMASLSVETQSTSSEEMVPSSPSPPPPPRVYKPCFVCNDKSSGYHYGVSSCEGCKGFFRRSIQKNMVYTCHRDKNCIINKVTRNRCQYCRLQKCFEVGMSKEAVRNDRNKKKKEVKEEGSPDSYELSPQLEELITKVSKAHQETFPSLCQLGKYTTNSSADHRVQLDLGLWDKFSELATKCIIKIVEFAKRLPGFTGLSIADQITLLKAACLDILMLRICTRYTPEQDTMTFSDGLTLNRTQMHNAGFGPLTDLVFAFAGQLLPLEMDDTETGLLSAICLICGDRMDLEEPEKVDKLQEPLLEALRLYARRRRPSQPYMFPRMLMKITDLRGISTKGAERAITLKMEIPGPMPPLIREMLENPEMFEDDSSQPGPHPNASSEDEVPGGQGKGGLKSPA
Outline: (§1)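 Compounds 8-point dose response in triplicate, DMSO final 0.4%; overnight at 37 °C, 5% CO2; luminescence after 30 min detection reagent. IC50 by four-parameter logistic fit; agonist-free wells set background.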

[3] = target: T3, Retinoic acid receptor alpha (Homo sapiens, UniProt P10276); test: Antagonist activity at recombinant human RAR-alpha expressed in mammalian cells in presence of 9-cis-RA by luciferase reporter gene based transactivation assay; format: cell-based; outline: as §1
T3 sequence (P10276 whole entry): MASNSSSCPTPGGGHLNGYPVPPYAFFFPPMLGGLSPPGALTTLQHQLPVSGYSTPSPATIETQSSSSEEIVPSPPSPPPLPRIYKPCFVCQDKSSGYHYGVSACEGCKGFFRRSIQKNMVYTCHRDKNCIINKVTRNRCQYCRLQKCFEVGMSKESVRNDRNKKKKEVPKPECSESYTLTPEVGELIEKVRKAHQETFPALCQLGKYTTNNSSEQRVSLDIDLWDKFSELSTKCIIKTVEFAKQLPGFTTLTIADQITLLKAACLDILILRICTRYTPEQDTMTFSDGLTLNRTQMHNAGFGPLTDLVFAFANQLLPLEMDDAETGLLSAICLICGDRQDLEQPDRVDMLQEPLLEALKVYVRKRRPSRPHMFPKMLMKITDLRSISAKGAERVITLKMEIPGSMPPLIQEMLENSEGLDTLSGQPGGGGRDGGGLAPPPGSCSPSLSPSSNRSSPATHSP

[4] = target: T3, Retinoic acid receptor alpha
[5] = target: T2, Retinoic acid receptor gamma; test: Agonist activity at recombinant human RAR-gamma expressed in mammalian cells by luciferase reporter gene based transactivation assay; format: cell-based
Outline: (§2)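 Human RAR-subtype luciferase reporter cells (RARE-driven). Compounds in DMSO (final 0.4%) tested as 8-point dose response in triplicate. Incubated overnight at 37 °C in 5% CO2, then detection reagent 30 min at r.t. and luminescence measured. EC50 by four-parameter logistic fit, mean ± SEM from geometric mean of log EC50 across independent experiments.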

[6] = target: T4, Retinoic acid receptor gamma (Homo sapiens) (UniProt P13631); test: Agonist activity at recombinant human RAR-gamma expressed in mammalian cells by luciferase reporter gene based transactivation assay relative to control; format: cell-based
T4 sequence (whole entry): T2 sequence (P13631 whole entry)
Outline: (§3)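 Transactivation in proprietary reporter cells expressing recombinant human RAR subtype with RARE-linked beetle luciferase. Compounds in DMSO (final 0.4%), 8-point dose response in triplicate; cells added, incubated overnight at 37 °C, 5% CO2, then luciferase reagent 30 min r.t., luminescence read.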

[7] = target: T5, Retinoic acid receptor alpha (Homo sapiens) (UniProt P10276); test: Agonist activity at recombinant human RAR-alpha expressed in mammalian cells by luciferase reporter gene based transactivation assay relative to control; format: cell-based; outline: as §3
T5 sequence (whole entry): T3 sequence (P10276 whole entry)

[8] = target: T1, Retinoic acid receptor beta; test: Agonist activity at recombinant human RAR-beta expressed in mammalian cells by luciferase reporter gene based transactivation assay; format: cell-based; outline: as §2
[9] = target: T6, Retinoic acid receptor beta (Homo sapiens) (UniProt P10826); test: Agonist activity at recombinant human RAR-beta expressed in mammalian cells by luciferase reporter gene based transactivation assay relative to control; format: cell-based; outline: as §3
T6 sequence (whole entry): T1 sequence (P10826 whole entry)

Structure (SMILES) | IC50 [1] | IC50 [2] | IC50 [3] | other results
CC1(C)CC=C(c2ccc(N3CCOCC3)cc2)c2cc(NC(=O)c3ccc(C(=O)O)cc3)ccc21 | 0.73 µM | > 3.3 µM | > 3300 nM | 
CC1(C)CC=C(c2ccc(N3CCOCC3)cc2)c2cc(NC(=O)c3ccc(C(=O)O)c([N+](=O)[O-])c3)ccc21 | > 3.3 µM | > 3.3 µM | > 3300 nM | 
CC1(C)CC=C(c2ccc(N3CCOCC3)cc2)c2cc(NC(=O)Nc3ccc(C(=O)O)cc3)ccc21 | > 3.3 µM | > 3.3 µM | > 3300 nM | 
CC1(C)CC=C(c2ccc(CN3CCOCC3)cc2)c2cc(NC(=O)c3ccc(C(=O)O)cc3)ccc21 | > 3.3 µM | > 3.3 µM | 1500 nM | 
CC1(C)CC=C(c2ccccc2)c2cc(/C=C/c3ccc(C(=O)O)cc3)ccc21 |  | 0.0075 µM | 9.4 nM | IC50 [4]: ~10 nM; EC50 [5]: 120 nM; Emax [6]: 26%
CC1(C)CC=C(c2ccc(N3CCOCC3)cc2)c2cc(C(=O)Nc3ccc(C(=O)O)cc3)ccc21 | > 3.3 µM | 1.5 µM | 1100 nM | 
Cc1ccc(C2=CCC(C)(C)c3ccc(C(=O)N4CCc5cc(C(=O)O)ccc5C4)cc32)cc1 | > 3.3 µM | > 3.3 µM | > 3300 nM | 
Cc1ccc(C2=CC(C)(C)Oc3ccc(S(=O)(=O)Nc4ccc(C(=O)O)cc4)cc32)cc1 | > 3.3 µM | > 3.3 µM | > 3300 nM | 
Cc1ccc(C2=CCC(C)(C)c3ccc(-c4ccc5cc(C(=O)O)ccc5n4)cc32)cc1 | 0.021 µM | 0.13 µM | > 3300 nM | 
CC1(C)CC=C(c2ccccc2)c2cc(NC(=O)Nc3ccc(C(=O)O)cc3)ccc21 | > 3.3 µM | > 3.3 µM | > 3300 nM | 
Cc1ccc(C2=CC(C)(C)Oc3c(Br)cc(S(=O)(=O)Nc4ccc(C(=O)O)cc4)cc32)cc1 | > 3.3 µM | > 3.3 µM | > 3300 nM | 
CC1(C)CC=C(c2ccccc2)c2cc(C(=O)NCc3ccc(C(=O)O)cc3)ccc21 | > 3.3 µM | > 3.3 µM | > 3300 nM | 
Cc1ccc(C2=CCC(C)(C)c3ccc(C(=O)Nc4ccc(C(=O)O)cc4)cc32)cc1 | > 3.3 µM | 2.6 µM | 29 nM | Emax [7]: 9%; EC50 [8]: 55 nM; Emax ([9]; filed as agonist): 46%; EC50 [5]: > 3300 nM; Emax [6]: 15%
CC1(C)CC=C(c2cnc3ccccc3c2)c2cc(C(=O)Nc3ccc(C(=O)O)cc3)ccc21 | 0.26 µM | 2.7 µM | 270 nM | 
CC1(C)CC=C(c2ccc(C(=O)N3CCOCC3)cc2)c2cc(NC(=O)c3ccc(C(=O)O)cc3)ccc21 | > 3.3 µM | > 3.3 µM | > 3300 nM | 
CC1(C)CC=C(c2cccs2)c2cc(C(=O)Nc3ccc(C(=O)O)cc3)ccc21 | > 3.3 µM | > 3.3 µM | 440 nM | Emax [7]: 3%; EC50 [8]: 15 nM; Emax ([9]; filed as agonist): 167%
Cc1ccc(C2=CCC(C)(C)c3ccc(C(=O)NCc4ccc(C(=O)O)cc4)cc32)cc1 | > 3.3 µM | > 3.3 µM | > 3300 nM | 
Cc1ccc(C2=CCC(C)(C)c3ccc(C(=O)Nc4cc(F)c(C(=O)O)c(F)c4)cc32)cc1 | > 3.3 µM | > 3.3 µM | 430 nM | 
Cc1ccc(C2=CCC(C)(C)c3ccc(NC(=O)Nc4ccc(C(=O)O)cc4)cc32)cc1 | 0.84 µM | > 3.3 µM | > 3300 nM | 
Cc1ccc(C2=CC(C)(C)Oc3ccc(S(=O)(=O)Nc4cc(F)c(C(=O)O)c(F)c4)cc32)cc1 | > 3.3 µM | > 3.3 µM | > 3300 nM | 
Cc1ccc(C2=CC(C)(C)Oc3ccc(NS(=O)(=O)c4ccc(C(=O)O)cc4)cc32)cc1 | > 3.3 µM | > 3.3 µM | > 3300 nM | 
CC1(C)CC=C(c2ccccc2)c2cc(C(=O)Nc3ccc(C(=O)O)cc3)ccc21 | > 3.3 µM | > 3.3 µM | 140 nM | Emax [7]: 4%; EC50 [8]: 25 nM; Emax ([9]; filed as agonist): 150%; EC50 [5]: 560 nM; Emax ([6]; filed as agonist): 47%
Cc1ccc(C2=CC(C)(C)Oc3c(Br)cc(S(=O)(=O)Nc4cc(F)c(C(=O)O)c(F)c4)cc32)cc1 | > 3.3 µM | > 3.3 µM | > 3300 nM | 
CC1(C)CC=C(c2ccc(CN3CCOCC3)cc2)c2cc(C(=O)Nc3ccc(C(=O)O)cc3)ccc21 | 0.173 µM | > 3.3 µM | 520 nM | Emax [7]: 0%; Emax [9]: 0%; Emax [6]: 0%
Cc1ccc(C2=CCC(C)(C)c3ccc(N4CCc5cc(C(=O)O)ccc5C4)cc32)cc1 | 0.35 µM | > 3.3 µM | > 3300 nM | 
